Laboratory results taken from PMC3117328 (Chemistry & biology, 2009).

Key:
[1] = biological target: EF-G GTPase (70S ribosomes) (Escherichia coli, UniProt P0A7J7); experiment: EF-G GTPase Pi release assay with MDCC-labeled PBP; assay type: biochemical
[2] = test system: Escherichia coli in vitro coupled transcription-translation (GFP synthesis); experiment: In vitro coupled transcription-translation; assay type: biochemical; settings: 5 µM ThS, 5 µM NoS, 25 µM GE2270T (Figure 4)
Summary of the method: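 E. coli lysate-based coupled transcription-translation system expressing GFP, ribosomes ~2 µM, run with or without test compound. After reaction, samples are moved to microtiter plates. GFP fluorescence is imaged on a laser scanner with blue-laser excitation and quantified from the images, with inhibition taken against the no-antibiotic reaction.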

[3] = biological target: IF2 (70S initiation complex formation) (Escherichia coli, UniProt P0A7J7); experiment: IF2^Cy3 fluorescence change assay; assay type: biochemical; settings: ThS, NoS at 1.5 µM (Figure 2A); precursors in dose response screen
[4] = biological target: EF-G GTPase (E. coli 70S ribosomes) (Escherichia coli, UniProt P0A7J7); assay type: biochemical; settings: compound 1 µM; 30 nM 70S ribosomes, 20 µM GTP, 60 nM protein
[5] = background statement, no reference given; cited from earlier work

EF-G GTPase (70S ribosomes), sequence (P0A7J7 2-142): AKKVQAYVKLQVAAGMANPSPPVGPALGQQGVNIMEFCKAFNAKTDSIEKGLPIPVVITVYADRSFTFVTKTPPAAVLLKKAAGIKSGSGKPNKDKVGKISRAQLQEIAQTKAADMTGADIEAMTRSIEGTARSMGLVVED
IF2 (70S initiation complex formation), sequence (P0A7J7 2-142, one chain of several): as the sequence (P0A7J7 2-142) above
EF-G GTPase (E. coli 70S ribosomes), sequence (P0A7J7 2-142): as above

| Molecule | EC50 [1] [nM] | inhibition of GFP synthesis in the in vitro TT assay [2] | inhibition of the IF2^Cy3 fluorescence increase on 70SIC formation (in words) [3] | inhibition of EF-G GTPase activity (Malachite Green) [4] | bioavailability [5] |
| --- | --- | --- | --- | --- | --- |
| C/C=C(\NC(=O)c1csc(-c2csc(-c3ccc4c(n3)-c3csc(n3)[C@H]([C@@H](C)O)NC(=O)c3csc(n3)[C@H](C(C)C)NC(=O)c3csc(n3)/C(=C/C)NC(=O)[C@H]([C@@H](C)O)NC(=O)c3csc-4n3)n2)n1)C(=O)NC[C@@H](C)O [MiC, micrococcin] | 110 | – | – | – | – |
| C=C(NC(=O)c1csc(-c2nc3c(cc2O)-c2nc(cs2)C(=O)N[C@@H]([C@@H](C)O)C(=O)N/C(=C\C)c2nc(cs2)C(=O)N[C@H]2C[C@H](O)C(=O)OCc4cccc5[nH]c(c(C)c45)C(=O)SC[C@H](NC(=O)c4csc2n4)c2nc-3cs2)n1)C(N)=O [NoS, nosiheptide] | 40 | potent inhibitors | inhibited | – | – |
| C=C(NC(=O)C(=C)NC(=O)c1csc(C2=N[C@@H]3c4csc(n4)[C@H]4NC(=O)c5csc(n5)[C@H]([C@](C)(O)[C@@H](C)O)NC(=O)[C@H]5CSC(=N5)/C(=C/C)NC(=O)[C@H]([C@@H](C)O)NC(=O)c5csc(n5)[C@]3(CC2)NC(=O)[C@H](C)NC(=O)C(=C)NC(=O)[C@H](C)NC(=O)[C@H]([C@@H](C)CC)N[C@@H]2C=Cc3c([C@H](C)O)cc(nc3[C@H]2O)C(=O)O[C@@H]4C)n1)C(N)=O [ThS, thiostrepton] | – | potent inhibitors | inhibited | almost completely abolished | poor |
| GE2270T | – | potent inhibitors | – | – | – |
